Assay outcomes as filed in PubChem.
TAAR1 agonist = human TAAR1 agonists, primary screen, Fluo-8 calcium fluorescence, CHO RD-HGA16 cells; Trace amine-associated receptor 1 (Homo sapiens), Q96RJ0; vehicle wells 0%, saturating PEA agonist 100%; activation, % at 3 µM; hit rate 0.99% among 360,000;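 active = activation above the mean activation of all test compounds in the run plus 3 SD, cut at about 38% in these data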
Target sequence (Q96RJ0 whole entry, looked up): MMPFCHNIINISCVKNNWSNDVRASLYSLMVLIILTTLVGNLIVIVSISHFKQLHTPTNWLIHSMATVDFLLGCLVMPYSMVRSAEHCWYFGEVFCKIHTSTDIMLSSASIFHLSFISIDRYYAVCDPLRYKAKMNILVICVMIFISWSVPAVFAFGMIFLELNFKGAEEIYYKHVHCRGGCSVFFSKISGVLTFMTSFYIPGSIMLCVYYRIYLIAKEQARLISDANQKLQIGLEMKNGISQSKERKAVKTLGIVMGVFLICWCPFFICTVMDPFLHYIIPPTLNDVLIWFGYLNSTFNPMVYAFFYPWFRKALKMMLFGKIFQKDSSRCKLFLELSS
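Test system: RD-HGA16 (CHO) cells co-expressing Gα16 and hTAAR1 | Doses: Single dose, 3 µM | Schedule: 17-24 h seeding, 75 min 37 °C dye, 30 min RT | Evaluation: % activation from peak over basal fluorescence ratio, DMSO-to-PEA scaled | Technique: Kinetic Fluo-8 calcium fluorescence | Benchmarks: Low control DMSO, high control PEA (EC100)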
GPR7 antagonist = GPR7 receptor antagonists, primary screen, cell-based, fluorescence, single concentration. Neuropeptides B/W receptor type 1 (Homo sapiens), P48145. GPR7-expressing cells, fluorescence antagonist assay. inhibition, % at 4.4 µM. hit rate 1.1% among 290,000. AID 1861, 2009; in the data active = inhibition above about 16%, passing the limit was not always enough;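 note: cells stimulated with the agonist NPW; 0% = agonist with vehicle and 100% = vehicle without agonist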
Target sequence (P48145 whole entry, looked up): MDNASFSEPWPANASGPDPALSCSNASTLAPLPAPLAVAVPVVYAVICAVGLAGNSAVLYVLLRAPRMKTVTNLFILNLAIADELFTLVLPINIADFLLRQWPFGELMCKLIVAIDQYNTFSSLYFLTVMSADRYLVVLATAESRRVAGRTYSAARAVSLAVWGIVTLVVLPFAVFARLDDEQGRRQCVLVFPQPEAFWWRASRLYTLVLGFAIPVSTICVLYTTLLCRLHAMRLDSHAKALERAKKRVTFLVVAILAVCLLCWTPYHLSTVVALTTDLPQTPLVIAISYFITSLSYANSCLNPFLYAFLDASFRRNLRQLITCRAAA
CHO parental Ca = ATP-evoked calcium signal inhibitors, parental CHO, primary screen, counter-screen for OX1R antagonist project, cell-based, fluorescence, Fluo-8 calcium dye; parental CHO-K1, ATP-induced calcium, Fluo-8 fluorescence; inhibition, % at 5.6 µM; hit rate 0.63% among 330,000;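 active = inhibition above that plate's mean sample inhibition plus 3 SD, cut at about 26% in these data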;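 note: 0% = ATP-challenged DMSO wells and 100% = DMSO wells without ATP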
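test system = CHO parental line | reagent = ATP stimulus | measured by = intracellular calcium via Fluo-8 no-wash fluorescent dye | control set = ATP and no-ATP DMSO wells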
TAAR1 antagonist = human TAAR1 antagonists, primary screen, Fluo-8 calcium fluorescence, CHO RD-HGA16 cells; Trace amine-associated receptor 1 (Homo sapiens), Q96RJ0; antagonist; inhibition, % at 3 µM; hit rate 1.5% among 360,000;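 active = inhibition above a per-plate cutoff, the mean inhibition of test compounds on that plate plus 3 SD, cut at about 49% in these data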;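 note: 0% = DMSO plus EC80 beta-PEA response and 100% = DMSO alone without agonist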
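Assay system: RD-HGA16 CHO cells with stable hTAAR1 and Gα16 / Reagent: EC80 β-phenethylamine stimulus / Doses: 3 µM, single point / Timing: dye loading 75 min at 37 °C, then 30 min room temperature / Measured by: Fluo-8 intracellular calcium dye fluorescence, real-time kinetic reads / Controls: vehicle wells and EC80 agonist wells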
OX1R antag-1 = antagonists of human orexin 1 receptor (OX1R); Orexin/Hypocretin receptor type 1 (Homo sapiens), O43613; OX1R-expressing cells, FRET antagonist read-out; inhibition, % at 6.6 µM; hit rate 1.8% among 330,000; in the data active = inhibition mostly above about 38%, no sharp cut-off; inactive = mostly below about 40%;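 note: 0% = agonist challenge alone and 100% = reference antagonist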
OX1R antag-2 = OX1R (HCRTR1) antagonists, primary screen, fluorescence, CHO/OX1R cells, Fluo-8 calcium, orexin A; Orexin/Hypocretin receptor type 1 (Homo sapiens), O43613; Fluo-8 calcium fluorescence; inhibition, % at 5 µM; hit rate 0.43% among 330,000;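 active = inhibition above its plate's threshold, mean inhibition of all tested compounds on the plate plus 3 SD, cut at about 37% in these data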;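 note: 0% = orexin A challenge wells and 100% = SB-334867-A antagonist wells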
GPR7 antag conf = GPR7 receptor antagonists, confirmation, cell-based, fluorescence, single concentration. AID 1952, 2009. inhibition, % at 4.4 µM. GPR7-expressing cells, calcium fluorescence antagonist mode. hit rate 52% among 2,400. shares compounds with GPR7 antagonist; in the data active = inhibition above about 24%;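 note: stimulated with the GPR7 agonist NPW; 0% = agonist plus vehicle and 100% = vehicle alone without agonist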
MCHR1 antag = MCHR1 antagonists in cells, counter-screen for GPR7 antagonist project, cell-based, fluorescence, human; shares compounds with GPR7 antagonist; MCHR1-expressing cells, fluorescence antagonist assay; inhibition, % at 4.4 µM; hit rate 62% among 2,400; in the data active = inhibition above about 22%;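 note: 0% = vehicle with agonist and 100% = vehicle without agonist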
* hit, by the source's call. Most compounds without a hit are left out; they make up all but 4.6% or so of the library.

For CCOC(=O)c1cnc(-n2nc(C)cc2C)nc1NC1CCCCC1 the results were TAAR1 agonist 30.7, GPR7 antagonist 27.9*, CHO parental Ca 70.6*, TAAR1 antagonist 23.3, OX1R antag-1 15.2, OX1R antag-2 73.9*, GPR7 antag conf 77.1* and MCHR1 antag 73.2*.
For O=S(=O)(c1ccc(F)cc1)N1CCCc2nc(-c3ccccc3)ccc21 the results were TAAR1 agonist 0.3 and TAAR1 antagonist 8.0.
Cc1occc1C(=O)NCCCCc1ccccc1 was read as TAAR1 agonist 1.7, GPR7 antagonist 13.0, CHO parental Ca -11.2, TAAR1 antagonist 0.1, OX1R antag-1 18.7 and OX1R antag-2 -17.2.
For Cc1nonc1OCCNCc1c(C(=O)N(C)C)nc2ccc(Cl)cn12 the results were TAAR1 agonist 3.6, GPR7 antagonist -5.3, CHO parental Ca -9.6, TAAR1 antagonist 3.4, OX1R antag-1 2.9 and OX1R antag-2 -10.7.
For Cc1ccc(CN2CCSc3ccc(C(=O)N4CCOCC4)cc32)cc1 the results were GPR7 antagonist -16.6, CHO parental Ca -30.2, OX1R antag-1 14.9 and OX1R antag-2 -35.8.
For COc1cc(C(=O)N/N=C/c2coc3ccc(Cl)cc3c2=O)ccc1O the results were TAAR1 agonist 3.2, GPR7 antagonist 31.0*, CHO parental Ca 0.9, TAAR1 antagonist -10.2, OX1R antag-1 15.2, OX1R antag-2 4.4, GPR7 antag conf -6.9 and MCHR1 antag -0.7.
For Cc1cccc(C(=O)Nc2ccc(C(=O)/C=C/c3ccncc3)cc2)c1 the results were TAAR1 agonist 18.3, GPR7 antagonist 46.5*, CHO parental Ca 1.8, TAAR1 antagonist 60.2*, OX1R antag-1 17.0, OX1R antag-2 4.9, GPR7 antag conf 73.5* and MCHR1 antag 103.8*.
Screening COc1ccc(NC(=O)COC(=O)c2cc(OC)c(OC)c(OC)c2)c([N+](=O)[O-])c1 returned TAAR1 agonist 4.1, GPR7 antagonist -10.1, CHO parental Ca -15.3, TAAR1 antagonist -8.6, OX1R antag-1 26.7 and OX1R antag-2 -21.1.
`O=C(C1CCCCC1)N1CCN=C1SCc1cccc([N+](=O)[O-])c1` gave TAAR1 agonist -1.3, GPR7 antagonist 48.0*, CHO parental Ca -7.8, TAAR1 antagonist 12.6, OX1R antag-1 14.5, OX1R antag-2 -18.0, GPR7 antag conf 11.5 and MCHR1 antag 12.5.
CCn1cc(C(=O)N2CCN(c3ccc(OC)cc3)CC2)c2cc(OC)c(OC)cc2c1=O was read as TAAR1 agonist 6.6, GPR7 antagonist 38.6*, CHO parental Ca -24.8, TAAR1 antagonist -18.7, OX1R antag-1 7.8, OX1R antag-2 -6.0, GPR7 antag conf -14.4 and MCHR1 antag -8.1.
Screening COc1cccc(C(=O)Nc2ccc(C(=O)c3ccncc3)cc2)c1 returned TAAR1 agonist 12.2, GPR7 antagonist 23.0*, CHO parental Ca 7.6, TAAR1 antagonist 12.9, OX1R antag-1 19.6, OX1R antag-2 13.2, GPR7 antag conf 23.4 and MCHR1 antag 47.1*.
For CC(C)N(C(=O)CSc1nc2ccccc2n1Cc1ccccc1)C(C)C the results were TAAR1 agonist 2.7, GPR7 antagonist -11.9, CHO parental Ca -17.0, TAAR1 antagonist 3.4, OX1R antag-1 32.1 and OX1R antag-2 -32.8.
O=C(Nc1ccc(N2CCN(C(=O)c3ccccc3)CC2)cc1)c1ccc2c(c1)OCO2 was read as TAAR1 agonist 4.0, GPR7 antagonist 10.2, CHO parental Ca -14.7, TAAR1 antagonist -29.8, OX1R antag-1 24.4 and OX1R antag-2 -12.1.
Screening CCOC(=O)c1cc2c(=O)n3ccccc3nc2n(C(C)C)c1=NC(=O)c1ccco1 returned TAAR1 agonist 4.7, GPR7 antagonist -7.5, CHO parental Ca -8.2, TAAR1 antagonist 3.0, OX1R antag-1 28.9 and OX1R antag-2 -23.6.
CCC1OC(C)Cc2[nH][nH]c(=O)c21 (configuration not stated) was read as TAAR1 agonist 1.7 and TAAR1 antagonist -17.3.
O=C(NC1CCN(Cc2ccccc2)CC1)C(NS(=O)(=O)c1cccc2nsnc12)c1ccccc1 (configuration not stated) was read as TAAR1 agonist 1.6, GPR7 antagonist -7.5, CHO parental Ca -23.4, TAAR1 antagonist 1.4, OX1R antag-1 76.5 and OX1R antag-2 -36.1.
`O=C(/C=C/c1ccc(Cl)cc1)c1cccnc1` gave TAAR1 agonist 4.7, GPR7 antagonist 28.6*, CHO parental Ca -27.0, TAAR1 antagonist 2.3, OX1R antag-1 37.9, OX1R antag-2 -32.4, GPR7 antag conf 50.8* and MCHR1 antag 78.3*.
CCN1CCN(c2oc(-c3ccccc3C)nc2S(=O)(=O)c2ccccc2)CC1 was read as TAAR1 agonist 4.3 and TAAR1 antagonist -8.3.
Screening Cc1ccc(N(CC(O)Cn2c3ccccc3c3ccccc32)S(C)(=O)=O)c(C)c1 (configuration not stated) returned TAAR1 agonist 10.6, GPR7 antagonist -1.2, CHO parental Ca -8.1, TAAR1 antagonist 23.4, OX1R antag-1 4.7 and OX1R antag-2 -8.6.
For O=C(NCc1ccccc1CN1CCCC1)c1cccc(N2CCCC2=O)c1 the results were TAAR1 agonist 2.9, CHO parental Ca -21.9, TAAR1 antagonist 3.5, OX1R antag-1 8.1 and OX1R antag-2 -18.8.
Screening Cc1ccc(C)c(N2CCN(C(C(=O)NC3CCCC3)C(C)C)CC2)c1 (configuration not stated) returned TAAR1 agonist -1.4 and TAAR1 antagonist -12.8.
`CC(=O)Nc1cc(-c2cccc(C(=O)NCCN(C)C)c2)cn2c(-c3ccc(C(C)=O)cc3)cnc12` gave TAAR1 agonist 3.0 and TAAR1 antagonist -25.2.
Screening CN(C)c1ccc(-c2nnn(CC(=O)NCc3ccc4c(c3)OCO4)n2)cc1 returned TAAR1 agonist 3.5, GPR7 antagonist 24.0*, CHO parental Ca -6.0, TAAR1 antagonist 6.7, OX1R antag-1 21.1, OX1R antag-2 -15.7, GPR7 antag conf 1.1 and MCHR1 antag 12.5.
CCOc1ccc(S(=O)(=O)Nc2nc3ccccc3nc2-n2ccc(=NC(=O)c3ccccc3C)cc2)cc1 was read as TAAR1 agonist 11.8, GPR7 antagonist 22.9*, CHO parental Ca -6.3, TAAR1 antagonist -18.6, OX1R antag-1 3.2, OX1R antag-2 0.1, GPR7 antag conf -7.7 and MCHR1 antag -1.5.
